Measured values published in publication PMC7906539 (Medicinal chemistry research : an international journal for …, 2020).
Entries after “also recorded” stand apart in the source; their conditions may differ.

Key:
SH-SY5Y cells = experiment: Cytotoxicity assay; type: cell-based; conditions: for Cytotoxicity (SH-SY5Y cells, 24 h): 24 h incubation, CellTiter-Glo; for Cytotoxicity (SH-SY5Y cells, 24 h) / Cytotoxicity as stated in text: SH-SY5Y cells; for Cytotoxicity as stated in text: approximate value for both enantiomers
Outline: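 SH-SY5Y cells seeded at 6000/well in 1:1 EMEM/F12 with 10% FBS. Exposure 24 h at 37 °C, then CellTiter-Glo luminescence read. Percent cytotoxicity normalized to DMSO controls.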

[1] = biological target: His-mHtt and GST-CaM (CaM–mHtt interaction) (Homo sapiens, UniProt P0DP23+P42858); experiment: CaM/mHtt AlphaScreen binding assay; conditions: for IC50: read-out: AlphaScreen CaM–mHtt, IC50, triplicate
Outline: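 His-mHtt (10 nM) preincubated 30 min with test compound, then GST-CaM (10 nM) added for 60 min at room temperature. Ni-chelate acceptor (10 μg/mL) and glutathione donor beads (15 μg/mL) are added for 2 h, then Alpha counts are read. Final 300–0.002 μM, triplicate; % inhibition normalized to DMSO controls.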

[2] = biological target: death-associate protein kinase 1 (DAPK1) (Homo sapiens, UniProt P53355); experiment: CaM-dependent kinase assay; type: biochemical; conditions: single concentration of 100 μM, in the presence of CaM
Outline: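 Recombinant DAPK1 (25 ng), run with ADP-Glo at 5 μM ATP with native swine myelin basic protein as substrate, in the presence of CaM. Test compound is added at a single 100 μM (DMSO) and reacted 60 min at room temperature. Luminescence is read, and activity is expressed as percent of the no-compound reaction. Three experiments, ≥2 replicates each; mean ± SEM.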

[3] = tested on: calcium/CaM-dependent kinase 2γ (CaMK2γ); experiment: CaM-dependent kinase assay; type: biochemical, Human; conditions: single concentration of 100 μM, in the presence of CaM
Outline: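 ADP-Glo reaction with CaMK2γ (12 ng), 25 μM ATP and Autocamtide-2 substrate, carried out with CaM present. Test compound is at a single 100 μM from DMSO; incubation 60 min at room temperature. Luminescent readout gives percent enzyme activity relative to the reaction without compound. Run three times with at least two replicates per experiment; mean ± SEM.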

[4] = tested on: mHtt toxicity in PC12 cells; experiment: Protection against mHtt toxicity in neuronal cell model for HD; type: cell-based; conditions: three different concentrations
Outline: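 Each experiment run at least three times; values reported as mean ± standard error of the mean.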

Chain of death-associate protein kinase 1 (DAPK1) (P53355 1-363): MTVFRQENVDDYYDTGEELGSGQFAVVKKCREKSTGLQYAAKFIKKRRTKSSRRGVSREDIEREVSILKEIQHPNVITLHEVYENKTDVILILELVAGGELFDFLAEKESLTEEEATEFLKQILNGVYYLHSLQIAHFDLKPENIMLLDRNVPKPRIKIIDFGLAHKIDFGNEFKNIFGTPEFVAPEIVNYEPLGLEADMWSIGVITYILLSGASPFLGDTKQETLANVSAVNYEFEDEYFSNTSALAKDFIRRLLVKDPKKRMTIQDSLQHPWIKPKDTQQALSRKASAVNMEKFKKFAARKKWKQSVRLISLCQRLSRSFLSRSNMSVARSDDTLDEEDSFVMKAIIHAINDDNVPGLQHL
Chain of His-mHtt and GST-CaM (CaM–mHtt interaction) (P42858 whole entry, one chain of several): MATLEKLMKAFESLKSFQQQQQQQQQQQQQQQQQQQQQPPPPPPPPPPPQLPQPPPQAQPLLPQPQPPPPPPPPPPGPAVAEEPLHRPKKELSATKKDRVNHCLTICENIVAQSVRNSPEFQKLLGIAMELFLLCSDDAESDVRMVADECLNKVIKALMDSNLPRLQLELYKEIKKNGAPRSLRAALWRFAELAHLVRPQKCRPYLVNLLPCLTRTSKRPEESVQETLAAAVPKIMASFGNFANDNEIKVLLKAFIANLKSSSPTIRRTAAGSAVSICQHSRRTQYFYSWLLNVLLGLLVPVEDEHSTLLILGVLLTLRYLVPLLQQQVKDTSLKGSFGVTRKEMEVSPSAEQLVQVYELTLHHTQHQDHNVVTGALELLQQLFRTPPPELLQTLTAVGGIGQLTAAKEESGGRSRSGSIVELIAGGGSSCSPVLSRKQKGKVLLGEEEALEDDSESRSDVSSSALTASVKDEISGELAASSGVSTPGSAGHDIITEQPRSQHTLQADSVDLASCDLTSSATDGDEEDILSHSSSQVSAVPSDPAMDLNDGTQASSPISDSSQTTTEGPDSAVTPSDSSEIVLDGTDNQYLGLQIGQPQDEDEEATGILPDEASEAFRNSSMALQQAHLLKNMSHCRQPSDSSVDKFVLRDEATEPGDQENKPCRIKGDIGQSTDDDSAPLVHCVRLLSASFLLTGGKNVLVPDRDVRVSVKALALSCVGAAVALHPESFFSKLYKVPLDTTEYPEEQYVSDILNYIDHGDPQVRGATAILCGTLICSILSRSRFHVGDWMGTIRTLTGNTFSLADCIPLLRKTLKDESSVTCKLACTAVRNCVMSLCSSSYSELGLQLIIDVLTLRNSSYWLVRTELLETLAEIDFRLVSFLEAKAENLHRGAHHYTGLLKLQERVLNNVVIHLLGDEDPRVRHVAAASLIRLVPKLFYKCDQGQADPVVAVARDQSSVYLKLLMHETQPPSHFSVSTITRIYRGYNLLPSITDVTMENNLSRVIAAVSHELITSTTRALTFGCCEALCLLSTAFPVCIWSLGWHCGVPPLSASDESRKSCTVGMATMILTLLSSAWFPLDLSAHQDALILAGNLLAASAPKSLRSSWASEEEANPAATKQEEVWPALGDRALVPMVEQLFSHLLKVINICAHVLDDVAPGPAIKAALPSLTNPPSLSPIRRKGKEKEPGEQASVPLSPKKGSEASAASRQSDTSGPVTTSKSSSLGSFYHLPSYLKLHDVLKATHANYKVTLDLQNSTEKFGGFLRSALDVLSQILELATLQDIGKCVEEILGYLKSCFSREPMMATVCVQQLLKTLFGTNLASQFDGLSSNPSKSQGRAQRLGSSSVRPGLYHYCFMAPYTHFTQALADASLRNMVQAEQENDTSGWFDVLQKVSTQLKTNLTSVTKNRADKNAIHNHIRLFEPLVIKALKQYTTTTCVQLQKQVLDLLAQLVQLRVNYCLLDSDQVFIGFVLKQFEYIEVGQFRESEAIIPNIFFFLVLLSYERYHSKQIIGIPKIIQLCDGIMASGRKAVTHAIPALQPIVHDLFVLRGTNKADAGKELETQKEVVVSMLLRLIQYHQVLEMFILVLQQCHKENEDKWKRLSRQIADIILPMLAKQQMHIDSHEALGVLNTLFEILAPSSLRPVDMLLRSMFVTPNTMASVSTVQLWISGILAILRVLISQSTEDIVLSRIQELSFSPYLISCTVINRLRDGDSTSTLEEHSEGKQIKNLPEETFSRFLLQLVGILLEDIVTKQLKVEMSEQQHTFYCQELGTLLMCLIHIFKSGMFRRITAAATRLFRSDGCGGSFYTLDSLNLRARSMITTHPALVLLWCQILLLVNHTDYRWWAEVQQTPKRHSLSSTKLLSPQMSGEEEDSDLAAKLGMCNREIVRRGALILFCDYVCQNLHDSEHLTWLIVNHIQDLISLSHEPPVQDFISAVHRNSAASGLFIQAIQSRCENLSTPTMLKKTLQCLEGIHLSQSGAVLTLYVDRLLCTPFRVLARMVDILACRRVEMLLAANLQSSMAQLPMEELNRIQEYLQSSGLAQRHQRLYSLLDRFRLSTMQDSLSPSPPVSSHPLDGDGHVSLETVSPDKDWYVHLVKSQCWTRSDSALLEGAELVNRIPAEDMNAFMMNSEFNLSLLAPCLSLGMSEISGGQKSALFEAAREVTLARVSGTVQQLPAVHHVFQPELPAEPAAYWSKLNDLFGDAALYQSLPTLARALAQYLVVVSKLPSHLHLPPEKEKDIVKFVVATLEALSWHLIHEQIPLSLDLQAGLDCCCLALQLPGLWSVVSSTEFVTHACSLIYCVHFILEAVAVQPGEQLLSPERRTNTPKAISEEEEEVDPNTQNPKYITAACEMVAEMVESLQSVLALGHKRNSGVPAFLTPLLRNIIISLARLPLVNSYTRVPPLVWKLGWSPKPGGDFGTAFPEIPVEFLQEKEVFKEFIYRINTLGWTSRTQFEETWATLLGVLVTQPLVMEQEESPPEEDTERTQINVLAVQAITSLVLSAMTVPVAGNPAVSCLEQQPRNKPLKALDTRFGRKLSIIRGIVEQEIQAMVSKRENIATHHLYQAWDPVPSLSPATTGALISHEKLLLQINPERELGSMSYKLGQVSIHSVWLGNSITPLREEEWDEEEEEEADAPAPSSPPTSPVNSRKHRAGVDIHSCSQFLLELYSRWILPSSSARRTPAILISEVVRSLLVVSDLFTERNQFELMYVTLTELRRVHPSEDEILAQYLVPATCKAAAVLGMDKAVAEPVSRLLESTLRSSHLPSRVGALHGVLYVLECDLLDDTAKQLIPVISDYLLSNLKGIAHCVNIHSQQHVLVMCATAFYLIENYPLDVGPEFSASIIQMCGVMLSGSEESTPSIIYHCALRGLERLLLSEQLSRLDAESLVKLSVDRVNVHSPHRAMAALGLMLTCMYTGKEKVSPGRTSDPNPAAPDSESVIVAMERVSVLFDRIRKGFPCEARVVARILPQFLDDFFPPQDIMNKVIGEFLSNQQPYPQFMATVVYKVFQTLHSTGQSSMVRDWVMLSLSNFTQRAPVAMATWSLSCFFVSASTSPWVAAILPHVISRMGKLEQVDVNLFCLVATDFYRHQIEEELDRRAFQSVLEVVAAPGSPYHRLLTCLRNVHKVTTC

Row | SMILES | Cytotoxicity (SH-SY5Y cells, 24 h) (SH-SY5Y cells) | IC50 [1] | also measured
1 | CC(C)C[C@@H](C(=O)NCc1ccc(Cl)c(Cl)c1)N1CCC(=O)c2ccccc2S1(=O)=O [Compound 11a, (S) -N-(3,4-Dichlorobenzyl)-2-(1,1-dioxido-5-oxo-4,5-dihydrobenzo[f][1,2]thiazepin-2(3H)-yl)-4-methylpentanamide] | 39.8 µM | 2.14 µM | –
2 | C=C1CCN([C@@H](CC(C)C)C(=O)NCc2ccc(Cl)cc2)S(=O)(=O)c2ccccc21 [Compound 9c, (S)-N-(4-Chlorobenzyl)-4-methyl-2-(5-methylene-1,1-dioxido-4,5-dihydrobenzo[f][1,2]thiazepin-2(3H)-yl) pentanamide] | 94 ± 3 µM | 2.8 µM | Inhibition of DAPK1 enzyme activity (in words) [2]: did not significantly inhibit; Cytotoxicity as stated in text (SH-SY5Y cells): ca. 90 pM; Inhibition of CaMK2γ enzyme activity (in words) [3]: did not significantly inhibit
3 | CC(C)C[C@@H](C(=O)NCC1CCCCC1)N1CCC(=O)c2ccccc2S1(=O)=O [Compound 11g, (S)-W-(Cyclohexylmethyl)-2-(1,1-dioxido-5-oxo-4,5-dihydrobenzo[f][1,2]thiazepin-2(3H)-yl)-4-methylpentanamide] | 40.1 µM | 31 µM | –
4 | C=C1CCN([C@@H](CC(C)C)C(=O)NCc2ccc(C)cc2)S(=O)(=O)c2ccccc21 [Compound 9e, (S)-4-Methyl-N-(4-methylbenzyl)-2-(5-methylene-1,1-dioxido-4,5-dihydrobenzo[f][1,2]thiazepin-2(3H)-yl) pentanamide] | 102 ± 7 µM | 15 µM | –
5 | C=C1CCN([C@H](CC(C)C)C(=O)NCCc2ccc(Cl)c(Cl)c2)S(=O)(=O)c2ccccc21 [Compound 10h] | >300 µM | 0.5 µM | Inhibition of DAPK1 enzyme activity (in words) [2]: did not significantly inhibit; Inhibition of CaMK2γ enzyme activity (in words) [3]: did not significantly inhibit
6 | C=C1CCN([C@H](CC(C)C)C(=O)NCc2ccc(OC)cc2)S(=O)(=O)c2ccccc21 [Compound 10f, (R)-N-(4-Methoxybenzyl)-4-methyl-2-(5-methylene-1,1-dioxido-4,5-dihydrobenzo[f][1,2]thiazepin-2(3H)-yl) pentanamide] | >300 µM | > 300 µM | Disruption of mHtt-CaM PPI (in words) [1]: lost all mHtt-CaM disruption activity
7 | C=C1CCN([C@@H](CC(C)C)C(=O)NCc2ccccc2)S(=O)(=O)c2ccccc21 [Compound 9b] | >300 µM | 12.4 µM | –
8 | Cc1ccc(CNC(=O)[C@H](CC(C)C)N2CCC(=O)c3ccccc3S2(=O)=O)cc1 [Compound 11e, (S)-2-(1,1-Dioxido-5-oxo-4,5-dihydrobenzo[f][1,2]thiazepin-2(3H)-yl)-4-methyl-N-(4-methylbenzyl)pentanamide] | 43.4 µM | 24.5 µM | –
9 | C=C1CCN([C@H](CC(C)C)C(=O)NCC2CCCCC2)S(=O)(=O)c2ccccc21 [Compound 10g, (R)-N-(Cyclohexylmethyl)-4-methyl-2-(5-methylene-1,1-dioxido-4,5-dihydrobenzo[f][1,2]thiazepin-2(3H)-yl) pentanamide] | 99 ± 4 µM | 12.2 µM | –
10 | C=C1CCN([C@H](CC(C)C)C(=O)NCc2ccc(Cl)c(Cl)c2)S(=O)(=O)c2ccccc21 [Compound 10a, (R)-N-(3,4-Dichlorobenzyl)-4-methyl-2-(5-methylene-1,1-dioxido-4,5-dihydrobenzo[f][1,2]thiazepin-2(3H)-yl) pentanamide] | >300 µM | 0.98 µM | –
11 | C=C1CCN([C@H](CC(C)C)C(=O)NCc2ccc(Cl)cc2)S(=O)(=O)c2ccccc21 [Compound 10c, (R)-N-(4-Chlorobenzyl)-4-methyl-2-(5-methylene-1,1-dioxido-4,5-dihydrobenzo[f][1,2]thiazepin-2(3H)-yl) pentanamide] | 86 ± 9 µM | 3 µM | Inhibition of DAPK1 enzyme activity (in words) [2]: did not significantly inhibit; Cytotoxicity as stated in text (SH-SY5Y cells): ca. 90 pM; Inhibition of CaMK2γ enzyme activity (in words) [3]: did not significantly inhibit
12 | COc1ccc(CNC(=O)[C@H](CC(C)C)N2CCC(=O)c3ccccc3S2(=O)=O)cc1 [Compound 11f, (S)-2-(1,1-Dioxido-5-oxo-4,5-dihydrobenzo[f][1,2]thiazepin-2(3H)-yl)-N-(4-methoxybenzyl)-4-methylpentanamide] | 44.6 µM | 52.6 µM | Disruption of mHtt-CaM PPI (in words) [1]: retained marginal activity
13 | C=C1CCN([C@@H](CC(C)C)C(=O)NCc2ccc(Cl)c(C(F)(F)F)c2)S(=O)(=O)c2ccccc21 [Compound 9d, (S)-N-(4-Chloro-3-(trifluoromethyl)benzyl)-4-methyl-2-(5-methylene-1,1-dioxido-4,5-dihydrobenzo[f][1,2]thiazepin-2 (3H)-yl)pentanamide] | >300 µM | 1.38 µM | Inhibition of DAPK1 enzyme activity (in words) [2]: did not significantly inhibit; Protection against mHtt toxicity (in words) [4]: barely measurable activity; also recorded: do not show protection; also recorded: no significant rescue of the toxicity; Inhibition of CaMK2γ enzyme activity (in words) [3]: did not significantly inhibit
14 | C=C1CCN([C@H](CC(C)C)C(=O)NCc2ccccc2)S(=O)(=O)c2ccccc21 [Compound 10b, (R)-N-Benzyl-4-methyl-2-(5-methylene-1,1-dioxido-4,5-dihydrobenzo[f][1,2]thiazepin-2(3H)-yl)pentanamide] | 87 ± 2 µM | 12.7 µM | –
15 | C=C1CCN([C@@H](CC(C)C)C(=O)NCC2CCCCC2)S(=O)(=O)c2ccccc21 [Compound 9g, (S)-N-(Cyclohexylmethyl)-4-methyl-2-(5-methylene-1,1-dioxido-4,5-dihydrobenzo[f][1,2]thiazepin-2(3H)-yl) pentanamide] | 101 ± 5 µM | 16.6 µM | –
16 | C=C1CCN([C@H](CC(C)C)C(=O)NCc2ccc(Cl)c(C(F)(F)F)c2)S(=O)(=O)c2ccccc21 [Compound 10d, (R)-N-(4-Chloro-3-(trifluoromethyl)benzyl)-4-methyl-2-(5-methylene-1,1-dioxido-4,5-dihydrobenzo[f][1,2]thiazepin-2 (3H)-yl)pentanamide] | >300 µM | 1.8 µM | –
17 | CC(C)C[C@@H](C(=O)NCc1ccccc1)N1CCC(=O)c2ccccc2S1(=O)=O [Compound 11b, (S)-N-Benzyl-2-(1,1-dioxido-5-oxo-4,5-dihydrobenzo[f][1,2]thiazepin-2(3H)-yl)-4-methylpentanamide] | 43.8 µM | 14.6 µM | –
18 | CC(C)C[C@@H](C(=O)NCc1ccc(Cl)c(C(F)(F)F)c1)N1CCC(=O)c2ccccc2S1(=O)=O [Compound 11d, (S)-N-(4-Chloro-3-(trifluoromethyl)benzyl)-2-(1,1-dioxido-5-oxo-4,5-dihydrobenzo[f][1,2]thiazepin-2(3H)-yl)-4-methylpentanamide] | 44.2 µM | 2.03 µM | –
19 | C=C1CCN([C@@H](CC(C)C)C(=O)NCc2ccc(Cl)c(Cl)c2)S(=O)(=O)c2ccccc21 [Compound 9a] | >300 µM | 1.03 µM | Toxicity to SH-SY5Y cells (in words) (SH-SY5Y cells): no measurable toxicity; Disruption of mHtt-CaM PPI (in words) [1]: retained activity
20 | C=C1CCN([C@H](CC(C)C)C(=O)NCc2ccc(C)cc2)S(=O)(=O)c2ccccc21 [Compound 10e, (R)-4-Methyl-N-(4-methylbenzyl)-2-(5-methylene-1,1-dioxido-4,5-dihydrobenzo[f][1,2]thiazepin-2(3H)-yl) pentanamide] | 64 ± 2.5 µM | 15.1 µM | –
21 | C=C1CCN([C@@H](CC(C)C)C(=O)NCc2ccc(OC)cc2)S(=O)(=O)c2ccccc21 [Compound 9f, (S)-N-(4-Methoxybenzyl)-4-methyl-2-(5-methylene-1,1-dioxido-4,5-dihydrobenzo[f][1,2]thiazepin-2(3H)-yl) pentanamide] | >300 µM | > 300 µM | Disruption of mHtt-CaM PPI (in words) [1]: lost all mHtt-CaM disruption activity
22 | CC(C)C[C@@H](C(=O)NCCc1ccc(Cl)c(Cl)c1)N1CCC(=O)c2ccccc2S1(=O)=O [Compound 11h, (S)-N-(3,4-Dichlorophenethyl)-2-(1,1-dioxido-5-oxo-4,5-dihydrobenzo[f][1,2]thiazepin-2(3H)-yl)-4-methylpentanamide] | 32.3 µM | 0.97 µM | –
23 | CC(C)C[C@@H](C(=O)NCc1ccc(Cl)cc1)N1CCC(=O)c2ccccc2S1(=O)=O [Compound 11c, (S)-N-(4-Chlorobenzyl)-2-(1,1-dioxido-5-oxo-4,5-dihydrobenzo[f][1,2]thiazepin-2(3H)-yl)-4-methylpentanamide] | 41.4 µM | 11.2 µM | –
